Data as given in ChEMBL document CHEMBL1148358, “DNA binding to guide the development of tetrahydroindeno[1,2-b]pyrido[4,3,2-de]quinoline derivatives as cytotoxic agents” (J Med Chem, 2004).

Assays:
Nucleic Acid [1] = test: Relative DNA binding affinity was determined as difference in melting temperature (delta Tm) with the polynucleotide Poly (dAT)2 complex and alone Poly (dAT)2; format: nucleic-acid assay
PC-3 = test: Cytotoxicity towards human prostate cancer PC 3 cell line was determined; format: functional, cell-based
Outline: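 PC 3 cells kept in RPMI 1640 with 10% FCS were seeded at 3 × 10⁴ cells/well. After 3 days they were serum-starved for 24 h, then stimulated with 10 ng/mL EGF plus transferrin 50 ng/mL and selenium 50 pg/mL, with compounds added. Growth was read by MTT colorimetry after a further 72 h.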

Nucleic Acid [2] = test: Apparent binding constant with polynucleotide Poly (dAT)2 complex measured by fluorescence assay; format: nucleic-acid assay; conditions: in the assay text read “calf thymus DNA” for “polynucleotide Poly (dAT)2 complex”
Outline: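 Ethidium displacement by fluorescence: excitation 515 nm, emission read over 550-700 nm, [ethidium]/[DNA] molar ratio 12.6:10, drug 0.01-100 µM in BPE buffer pH 7.1. C50 for ethidium displacement taken from a fitted curve; Kapp = (1.26 µM/C50) × K_ethidium, with K_ethidium = 10⁷ M^-1.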

Nucleic Acid [3] = test: Apparent binding constant with calf thymus DNA measured by fluorescence assay

Row | ΔTm (Nucleic Acid [1]) | K app (Nucleic Acid [2]) | K app (Nucleic Acid [3]) | Compound | IC50 (PC-3)
1 | 19.6 °C | 503000 M⁻¹ | – | COc1cc2nc3c(c4c2c(c1OC)N(C(=O)CN1CCN(C)CC1)CC4)Cc1cc(OCCN)ccc1-3 | > 1000 nM
2 | – | – | – | COc1ccc2c(c1)Cc1c-2nc2cc(OC)c(OC)c3c2c1CCN3C(C)=O | > 1000 nM
3 | 3.1 °C | 677000 M⁻¹ | – | COc1cc2nc3c(c4c2c(c1OC)N(C(C)=O)CC4)Cc1cc(O)ccc1-3 | > 1000 nM
4 | 10 °C | 301000 M⁻¹ | – | COc1cc2nc3c(c4c2c(c1OC)NCC4)Cc1cc(OCCCN2CCN(C)CC2)ccc1-3 | 6.5 nM
5 | 4 °C | – | 672000 M⁻¹ | COc1cc2nc3c(c4c2c(c1OC)NCC4)Cc1cc(O)ccc1-3 | > 1000 nM
6 | 1.1 °C | 1600 M⁻¹ | – | COc1cc2nc3c(c4c2c(c1OC)NCC4)CCc1cc(O)ccc1-3 | > 1000 nM
7 | 22.5 °C | – | 2.78e+06 M⁻¹ | COc1cc2nc3c(c4c2c(c1OC)N(C(=O)CN1CCN(C)CC1)CC4)Cc1cc(OCCCN)ccc1-3 | > 1000 nM
8 | 7 °C | 990000 M⁻¹ | – | COc1cc2nc3c(c4c2c(c1OC)N(C(C)=O)CC4)Cc1cc(OCCN)ccc1-3 | > 1000 nM
9 | 0 °C | 1700 M⁻¹ | – | COc1ccc2c(c1)Cc1c-2nc2cc(OC)c(OC)c3c2c1CCN3 | > 1000 nM
10 | 15.8 °C | 6.13e+06 M⁻¹ | – | COc1cc2nc3c(c4c2c(c1OC)NCC4)Cc1cc(OCCCN)ccc1-3 | > 1000 nM
11 | 3.8 °C | 3.58e+06 M⁻¹ | – | COc1cc2nc3c(c4c2c(c1OC)N(C(C)=O)CC4)Cc1cc(OCCCN2CCN(C)CC2)ccc1-3 | > 1000 nM
12 | 0 °C | 3100 M⁻¹ | – | COc1cc2nc3c(c4c2c(c1OC)NCC4)Cc1ccccc1-3 | > 1000 nM
13 | 14.8 °C | 5.14e+06 M⁻¹ | – | COc1cc2nc3c(c4c2c(c1OC)NCC4)Cc1cc(OCCN)ccc1-3 | > 1000 nM
14 | 32.5 °C | 3.04e+06 M⁻¹ | – | COc1cc2nc3c(c4c2c(c1OC)N(C(=O)CN1CCN(C)CC1)CC4)Cc1cc(OCCCN2CCN(C)CC2)ccc1-3 | > 1000 nM
15 | 6 °C | – | 293000 M⁻¹ | COc1cc2nc3c(c4c2c(c1OC)N(C(C)=O)CC4)Cc1cc(OCCCN)ccc1-3 | > 1000 nM
16 | – | – | – | COc1cc2nc3c(c4c2c(c1OC)N(C(C)=O)CC4)Cc1ccccc1-3 | > 1000 nM
